The values that follow come from publication PMC3674282 (Nature Communications, 2013).

The structures appear in SMILES notation. Numbering of substitutions follows the chain as printed.

The target in data set [1] is T1, Ac-AChBP (Aplysia californica, UniProt Q8WSF8).
T1 sequence (Q8WSF8 20-236): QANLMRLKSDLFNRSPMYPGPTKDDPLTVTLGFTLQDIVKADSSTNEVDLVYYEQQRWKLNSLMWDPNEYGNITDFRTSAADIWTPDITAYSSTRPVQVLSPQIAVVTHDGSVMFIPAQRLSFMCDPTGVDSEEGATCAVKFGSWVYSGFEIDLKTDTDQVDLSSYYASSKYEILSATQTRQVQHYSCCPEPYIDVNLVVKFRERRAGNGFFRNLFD
The data set is described as follows: biochemical. Format: binding.

Another data set has as its target human α7 nAChR (Homo sapiens, UniProt P36544). The data set can be described thus: radioligand displacement. Format: binding. An outline of the steps: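 SH-SY5Y neuroblastoma cells expressing human α7 nAChR were washed three times, stored as frozen pellets at −80 °C, then resuspended in ice-cold buffer and sonicated. Incubation used PBS/20 mM Tris pH 7.4/0.05% Tween, test compound at 10−3–10−11 M and [3H]MLA at 2 nM final, for 1.5 h at room temperature with shaking and protected from light. Bound label was collected on PEI-pretreated GF/C filters, washed with ice-cold 50 mM Tris pH 7.4 and counted. Curves were fitted by non-linear least squares; mean±s.e.m. of ≥3 independent experiments.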
(In general: Loss of bound radioactivity is the signal in a displacement assay; it reports binding, not function.)

For another data set, the target named is T2, Ac-AChBP Y186A (Aplysia californica, UniProt Q8WSF8, Y205A).
T2 sequence (Q8WSF8 20-236 Y205A): T1 sequence (Q8WSF8 20-236) with Y186A
The data set is described as follows: radioligand displacement on mutant Ac-AChBP Y186A. The class given is binding. The conditions noted are these: Y186 mutated to alanine.

For a further data set, the target named is T3, Ac-AChBP Y193A (Aplysia californica, UniProt Q8WSF8, Y212A).
T3 sequence (Q8WSF8 20-236 Y212A): T1 sequence (Q8WSF8 20-236) with Y193A
The data set can be described thus: radioligand displacement on mutant Ac-AChBP Y193A. Conditions: Y193 mutated to alanine. Format: binding.

For data set [2], the target named is T1, Ac-AChBP. The data set can be described thus: equilibrium titration of binding sites by tryptophan fluorescence quenching. The conditions noted are these: Ac-AChBP 20 μM binding sites. An outline of the steps: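 Ac-AChBP (20 μM in binding sites) was titrated with rising test compound until quenching fell below 8%. Tryptophan emission was read at 340 nm with excitation at 280 nm. Stoichiometry came from a straight line fitted through the average of the plateau points.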

The next data set has as its target human α7 nAChRs (Homo sapiens, UniProt P36544). The data set can be described thus: electrophysiology on Xenopus oocytes expressing human α7 nAChR. The class given is cell-based.
A further data set is described as follows: solubility. Format: physicochemical. The conditions noted are these: in words.
For data set [3], the target named is T1, Ac-AChBP. The data set is described as follows: affinity by tryptophan fluorescence quenching. Format: binding. Put shortly:
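Untagged wild-type Ac-AChBP, purified from Sf21 insect cells, at 1 μM in binding sites, equilibrated with a dilution series of test compound for 1 h. Tryptophan fluorescence read on a plate reader: excitation 280 nm, emission 340 nm (slit 8 nm). Data normalised and pKi obtained by fitting a sigmoidal dose–response curve.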

The target of data set [4] is T1, Ac-AChBP. The data set is described as follows: titration of AO with Ac-AChBP by AO fluorescence quenching. The class given is binding. The conditions noted are these: AO 100 μM titrated with Ac-AChBP, absence of nicotine. An outline of the steps: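 Test compound at 100 μM was titrated with increasing Ac-AChBP. Its own fluorescence was monitored with excitation at 495 nm and emission at 525 nm (slit 10 nm). A competition arm, where indicated, included 1 mM nicotine.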

Data set [5] has as its target T1, Ac-AChBP. The data set can be described thus: isothermal titration calorimetry. The conditions noted are these: 25°, PBS. Format: binding. Put shortly:
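The protein was dialysed into PBS and the test compound was dissolved in the same buffer. Titrations ran on a VP-ITC microcalorimeter at 25°. Heat of dilution from ligand titrated into buffer alone was subtracted as background. Data were fitted by non-linear least squares to a one-set-of-sites model.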
A general note: ITC needs no label: the signal is the heat of the interaction.

Sequence of human α7 nAChRs (P36544 23-502): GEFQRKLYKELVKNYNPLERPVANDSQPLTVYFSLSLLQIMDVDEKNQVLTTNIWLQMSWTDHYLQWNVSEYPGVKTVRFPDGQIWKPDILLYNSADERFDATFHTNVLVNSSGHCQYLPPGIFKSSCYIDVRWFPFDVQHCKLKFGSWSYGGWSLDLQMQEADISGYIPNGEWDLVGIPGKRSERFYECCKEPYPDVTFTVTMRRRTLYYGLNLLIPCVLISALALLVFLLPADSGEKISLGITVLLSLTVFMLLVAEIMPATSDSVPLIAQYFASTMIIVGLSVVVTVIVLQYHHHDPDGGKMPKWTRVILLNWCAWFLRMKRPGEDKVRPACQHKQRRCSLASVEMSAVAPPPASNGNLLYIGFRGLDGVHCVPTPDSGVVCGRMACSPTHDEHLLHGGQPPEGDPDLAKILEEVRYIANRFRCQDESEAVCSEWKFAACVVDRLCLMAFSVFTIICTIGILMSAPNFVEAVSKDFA
Sequence of human α7 nAChR (P36544 23-502): as above

For orientation: Ki means a dissociation constant, usually derived from enzyme kinetics or from competition with a known ligand. Take `Cc1cc(C)nc(C(=N)Nc2nc(-c3ccccn3)cc3ccccc23)n1` [VUF9432, 4,6-dimethyl-N-(3-(pyridin-2-yl)isoquinoline-1-yl)-pyrimidine-2-carboximidamide]: the affinity on Ac-AChBP [1], expressed as Ki, was 11 µM. Moreover, the “pKi for α7 nAChR” value at human α7 nAChR ([3H]MLA displacement, radioligand not fully displaced) is “around five”. In addition, at human α7 nAChR (highest concentration tested), the “displacement of [3H]MLA at the highest concentration tested” value is recorded as “not fully displaced”. In addition, on Ac-AChBP Y186A, the “affinity for Ac-AChBP Y186A mutant” value is “loss of affinity”. In addition, the “affinity for Ac-AChBP Y193A mutant” value on Ac-AChBP Y193A was “loss of affinity”. Also, the “stoichiometric ratio ligand/AChBP (ligands per protomer/binding site)” value at Ac-AChBP [2] is given as “three”. On human α7 nAChRs (data not shown), the “effect on α7 nAChR expressed in oocytes” value was “did not observe any effect”. The solubility result in “solubility” is on record as “not very soluble”.

Regarding `Nc1nc(-c2ccccn2)cc2ccccc12` [compound 2, 1-Amino-3-(2-pyridyl)isoquinoline], the “stoichiometric ratio ligand/AChBP (ligands per protomer/binding site)” value on Ac-AChBP [2] is on record as “multiple copies”.

Take `Nc1nc(-c2cccnc2)cc2ccccc12` [compound 3, 1-Amino-3-(3-pyridyl)isoquinoline]: the “stoichiometric ratio ligand/AChBP (ligands per protomer/binding site)” value on Ac-AChBP [2] is recorded as “multiple copies”.

Usually Kd stands for a measure of binding affinity in units of concentration. A higher Kd goes with weaker binding. As a reminder, the IC50 is the concentration at which inhibition is half-maximal. Low values mean greater potency, high ones weaker potency. Take `CN(C)c1ccc2cc3ccc(N(C)C)cc3nc2c1` [AO, acridine orange]: on Ac-AChBP [3], the affinity, expressed as Ki, was 1.58 µM. For the same compound, on Ac-AChBP [4], the “stoichiometric ratio at which Ac-AChBP quenched AO fluorescence” value is given as 0.3. Besides, the “stoichiometric ratio (n) by ITC” value on Ac-AChBP [5] (0.5 mM ligand into 20 μM Ac-AChBP) was 3–4. This compound also yielded a Kd on Ac-AChBP [5] (Kd by ITC) of 1.86 µM. Moreover, the IC50 on human α7 nAChRs was found to be 7.3 µM. In the data set “solubility”, the solubility result is on record as “highly soluble”.
